From ChEMBL document CHEMBL3351768, “7-(4-Alkylidenylpiperidinyl)-quinolone bacterial topoisomerase inhibitors” (2014) come the findings set out here.

In brackets after ≈: the same amount, converted by molar mass.

Common to all, as to type: functional
The test system of assay [1] is Staphylococcus aureus. Briefly: Antibacterial activity against ciprofloxacin-susceptible Staphylococcus aureus OC4172 by broth microdilution method. The procedure, abridged:
(§1)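 MIC by broth microdilution following CLSI M07-A9 guidelines for aerobically growing bacteria. Where a compound was tested more than once, across several test dates or batches, the modal MIC is reported.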
For orientation: Broth dilution looks for growth in wells or tubes with falling amounts of substance.

Assay [2] relates to Streptococcus pneumoniae. Nature of the assay: Antibacterial activity against ciprofloxacin-resistant Streptococcus pneumoniae OC6578 clinical isolate by broth microdilution method.
The subject of assay [3] is Streptococcus pneumoniae. Briefly: Antibacterial activity against ciprofloxacin-resistant Streptococcus pneumoniae OC5465 clinical isolate by broth microdilution method.
In assay [4] the test system is Streptococcus pneumoniae. Nature of the assay: Antibacterial activity against ciprofloxacin-susceptible Streptococcus pneumoniae ATCC49619 by broth microdilution method. Put shortly:
as §1

Assay [5] deals with Streptococcus pneumoniae. Briefly: Antibacterial activity against ciprofloxacin-resistant Streptococcus pneumoniae OC6608 clinical isolate by broth microdilution method.
Assay [6] deals with Staphylococcus epidermidis. Briefly: Antibacterial activity against methicillin-resistant Staphylococcus epidermidis OC5340 by broth microdilution method. Put shortly: (§2)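 Broth microdilution MIC per CLSI M07-A9 guidelines for aerobically growing bacteria. Where a compound was tested several times (multiple test dates and batches), the modal MIC is reported.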
For assay [7], the system named is Escherichia coli. Briefly: Antibacterial activity against Escherichia coli ATCC 25922 by broth microdilution method. The procedure, abridged: as §1
The subject of assay [8] is Staphylococcus aureus. Briefly: Antibacterial activity against methicillin-resistant Staphylococcus aureus OC2805 by broth microdilution method. The procedure, abridged: as §2

By MIC is commonly meant the smallest concentration in the dilution series that meets the test's criterion for growth inhibition. Read a low MIC as a more susceptible organism. As to `NCC(Cl)=C1CCN(c2cc3c(cc2F)c(=O)c(C(=O)O)cn3C2CC2)CC1`, the MIC was determined as 0.03 µg/mL (≈ 0.0739 µM) in assay [1], 0.5 µg/mL (≈ 1.23 µM) in assay [2], 1 µg/mL (≈ 2.46 µM) in assay [3] and 0.12 µg/mL (≈ 0.296 µM) in assay [4].

For the compound `C[C@H]1COc2c(N3CCC(=C(Cl)CN)CC3)c(F)cc3c(=O)c(C(=O)O)cn1c23`, the MIC is no more than 0.015 µg/mL in assay [1]; 0.25 µg/mL (≈ 0.593 µM) in assay [2]; 0.5 µg/mL (≈ 1.19 µM) in assay [3]; 0.25 µg/mL (≈ 0.593 µM) in assay [5]; 0.03 µg/mL (≈ 0.0711 µM) in assay [4].

Take `NCC(F)=C1CCN(c2cc3c(cc2F)c(=O)c(C(=O)O)cn3C2CC2)CC1`: the results for the MIC in assay [1], in assay [2] and in assay [4] were 0.03 µg/mL (≈ 0.077 µM), 1 µg/mL (≈ 2.57 µM) and 0.06 µg/mL (≈ 0.154 µM), respectively.

Take `CCNCC(Cl)=C1CCN(c2c(F)cc3c(=O)c(C(=O)O)cn(C4CC4)c3c2OC)CC1`: the MIC is 0.12 µg/mL (≈ 0.259 µM) in assay [1]; 1 µg/mL (≈ 2.16 µM) in assay [2]; 1 µg/mL (≈ 2.16 µM) in assay [3]; 1 µg/mL (≈ 2.16 µM) in assay [5]; 0.25 µg/mL (≈ 0.539 µM) in assay [4].

Turning to `NCC(F)=C1CCN(c2c(F)cc3c(=O)c(C(=O)O)cn(C4CC4)c3c2OC(F)F)CC1`, the MIC in assay [1] was found to be 0.06 µg/mL (≈ 0.132 µM); in assay [2], 2 µg/mL (≈ 4.39 µM); in assay [3], 0.25 µg/mL (≈ 0.549 µM); in assay [5], 0.25 µg/mL (≈ 0.549 µM); in assay [4], 0.25 µg/mL (≈ 0.549 µM).

Regarding `NCC=C1CCN(c2nc3c(cc2F)c(=O)c(C(=O)O)cn3C2CC2)CC1`, the MIC was 0.12 µg/mL (≈ 0.322 µM) in assay [1], 8 µg/mL (≈ 21.5 µM) in assay [2], 8 µg/mL (≈ 21.5 µM) in assay [5] and 0.5 µg/mL (≈ 1.34 µM) in assay [4].

With `CC(CN)=C1CCN(c2cc3c(cc2F)c(=O)c(C(=O)O)cn3C2CC2)CC1`, the MIC in assay [1] was determined as 0.12 µg/mL (≈ 0.311 µM); in assay [2], 2 µg/mL (≈ 5.19 µM); in assay [3], 8 µg/mL (≈ 20.8 µM); in assay [5], 8 µg/mL (≈ 20.8 µM); in assay [4], 1 µg/mL (≈ 2.59 µM).

Consider `CNCC(Cl)=C1CCN(c2c(F)cc3c(=O)c(C(=O)O)cn(C4CC4)c3c2OC)CC1`, for which the MIC in assay [1] is no more than 0.015 µg/mL; in assay [6], 0.5 µg/mL (≈ 1.11 µM); in assay [7] it was 0.5 µg/mL (≈ 1.11 µM); in assay [8] it was 0.5 µg/mL (≈ 1.11 µM); in assay [2], 0.5 µg/mL (≈ 1.11 µM); in assay [3], 0.25 µg/mL (≈ 0.556 µM). The MIC in assay [5] came to 0.25 µg/mL (≈ 0.556 µM); in assay [4], 0.06 µg/mL (≈ 0.133 µM).

In the case of `NCC(F)=C1CCN(c2nc3c(cc2F)c(=O)c(C(=O)O)cn3C2CC2)CC1`, the MIC worked out at 0.03 µg/mL (≈ 0.0768 µM) in assay [1]; 0.5 µg/mL (≈ 1.28 µM) in assay [2]; 1 µg/mL (≈ 2.56 µM) in assay [3]; 2 µg/mL (≈ 5.12 µM) in assay [5]; 0.12 µg/mL (≈ 0.307 µM) in assay [4].

Consider `COc1c(N2CCC(=C(Cl)CNC(C)C)CC2)c(F)cc2c(=O)c(C(=O)O)cn(C3CC3)c12`, for which the MIC in assay [1] turned out to be 0.12 µg/mL (≈ 0.251 µM); in assay [2], 4 µg/mL (≈ 8.37 µM); in assay [3], 2 µg/mL (≈ 4.18 µM); in assay [4], 0.5 µg/mL (≈ 1.05 µM).

With `NCC(Cl)=C1CCN(c2nc3c(cc2F)c(=O)c(C(=O)O)cn3C2CC2)CC1`, the minimal inhibitory concentration (MIC) in assay [1] was found to be 0.06 µg/mL (≈ 0.147 µM); in assay [2], 0.25 µg/mL (≈ 0.614 µM); in assay [3], 1 µg/mL (≈ 2.46 µM); in assay [5] it was 1 µg/mL (≈ 2.46 µM); in assay [4], 0.12 µg/mL (≈ 0.295 µM).

Take `CC(CN)=C1CCN(c2c(F)cc3c(=O)c(C(=O)O)cn4c3c2OCC4C)CC1` (racemic): the MIC in assay [1] was 0.5 µg/mL (≈ 1.25 µM); in assay [2], greater than 16 µg/mL; in assay [3] it was greater than 16 µg/mL; in assay [5], 4 µg/mL (≈ 9.96 µM); in assay [4], 1 µg/mL (≈ 2.49 µM).

`COc1c(N2CCC(=C(C)CN)CC2)c(F)cc2c(=O)c(C(=O)O)cn(C3CC3)c12`: the MIC in assay [1] came to 0.03 µg/mL (≈ 0.0722 µM); in assay [2] it was 0.25 µg/mL (≈ 0.602 µM); in assay [3] it was 0.25 µg/mL (≈ 0.602 µM); in assay [4], 0.12 µg/mL (≈ 0.289 µM).

As to `COc1c(N2CCC(=C(F)CN)CC2)c(F)cc2c(=O)c(C(=O)O)cn(C3CC3)c12`, the MIC was 0.03 µg/mL (≈ 0.0715 µM) in assay [1]; 1 µg/mL (≈ 2.38 µM) in assay [2]; 0.5 µg/mL (≈ 1.19 µM) in assay [3]; 0.5 µg/mL (≈ 1.19 µM) in assay [5]; 0.12 µg/mL (≈ 0.286 µM) in assay [4].

As to `CC1COc2c(N3CCC(=C(F)CN)CC3)c(F)cc3c(=O)c(C(=O)O)cn1c23` (racemic), the MIC in assay [1] worked out at 0.25 µg/mL (≈ 0.617 µM); in assay [2] it was 8 µg/mL (≈ 19.7 µM); in assay [3], 8 µg/mL (≈ 19.7 µM); in assay [5] it was 2 µg/mL (≈ 4.93 µM); in assay [4] it was 0.5 µg/mL (≈ 1.23 µM).

In the case of `CC(CN)=C1CCN(c2nc3c(cc2F)c(=O)c(C(=O)O)cn3C2CC2)CC1`, the MIC in assay [1] is 0.06 µg/mL (≈ 0.155 µM); in assay [2], 1 µg/mL (≈ 2.59 µM); in assay [3], 1 µg/mL (≈ 2.59 µM); in assay [5] it was 0.25 µg/mL (≈ 0.647 µM); in assay [4], 0.12 µg/mL (≈ 0.311 µM).

As for `COc1c(N2CCC(=C(Cl)CN)CC2)c(F)cc2c(=O)c(C(=O)O)cn(C3CC3)c12`, the MIC in assay [1] was no more than 0.015 µg/mL; in assay [6], 0.25 µg/mL (≈ 0.574 µM); in assay [7], 0.25 µg/mL (≈ 0.574 µM); in assay [8] it was 0.25 µg/mL (≈ 0.574 µM); in assay [2] it was 0.25 µg/mL (≈ 0.574 µM); in assay [3] it was 0.25 µg/mL (≈ 0.574 µM). Moreover, the MIC in assay [5] stood at 0.25 µg/mL (≈ 0.574 µM); in assay [4], 0.06 µg/mL (≈ 0.138 µM).

As for `COc1c(N2CCC(=C(Cl)CN(C)C)CC2)c(F)cc2c(=O)c(C(=O)O)cn(C3CC3)c12`, the MIC worked out at 0.25 µg/mL (≈ 0.539 µM) in assay [1]; 8 µg/mL (≈ 17.2 µM) in assay [2]; 2 µg/mL (≈ 4.31 µM) in assay [3]; 8 µg/mL (≈ 17.2 µM) in assay [5]; 0.5 µg/mL (≈ 1.08 µM) in assay [4].

As to `NCC(Cl)=C1CCN(c2c(F)cc3c(=O)c(C(=O)O)cn(C4CC4)c3c2OC(F)F)CC1`, the minimum inhibitory concentration (MIC) worked out at 0.06 µg/mL (≈ 0.127 µM) in assay [1]; 0.5 µg/mL (≈ 1.06 µM) in assay [6]; 0.5 µg/mL (≈ 1.06 µM) in assay [7]; 1 µg/mL (≈ 2.12 µM) in assay [8]; 1 µg/mL (≈ 2.12 µM) in assay [2]; 0.12 µg/mL (≈ 0.254 µM) in assay [3]. Moreover, the MIC in assay [5] was 0.5 µg/mL (≈ 1.06 µM); in assay [4], 0.12 µg/mL (≈ 0.254 µM).

`O=C(O)c1cn(C2CC2)c2cc(N3CCNCC3)c(F)cc2c1=O` [CIPROFLOXACIN]: the results for the MIC in assay [1], in assay [6] and in assay [4] were 0.12 µg/mL (≈ 0.362 µM), 8 µg/mL (≈ 24.1 µM) and 1 µg/mL (≈ 3.02 µM), respectively.
